# Test results reported in ChEMBL document CHEMBL5303300, “EUbOPEN Chemogenomics Library - Multiplex” (2023).
# Where “and” joins values, the source holds several entries; their conditions need not be identical. Equal values may be shown once.
# Key:
# Format in all cases: toxicity, cell-based
# HEK-293T = assay: Multiplex assay against HEK293T; conditions: human, number of replicates 2
# Procedure, shortened: (§1)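 With compound added, live cells were imaged on a CQ1 microscope at 37°C and 5% CO2; staining with Hoechst33342, BioTracker Green Microtubule Cytoskeleton Dye, MitoTracker Red and Annexin V Alexa Fluor 680 had been done at seeding. The CellPathfinder machine-learning gating scheme split cells into Hoechst high-intensity objects or normal cells, normal cells into healthy, pyknosed or fragmented nuclei, and pyknosed cells into mitotic or apoptotic. The tubulin, mitochondrial-mass and membrane-permeability phenotypes are per cents of healthy-nucleus cells.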
# Fibroblast = assay: Multiplex assay against human fibroblast; conditions: number of replicates 2; procedure, shortened: as §1
# U2OS = assay: Multiplex assay against U2OS; conditions: human, number of replicates 2; procedure, shortened: as §1
# [1] = 12 h, 1 µM, compound concentration 1 uM
# [2] = 12 h, 10 µM, compound concentration 10 uM
# [3] = 24 h, 1 µM, compound concentration 1 uM
# [4] = 24 h, 10 µM, compound concentration 10 uM
# [5] = 48 h, 1 µM, compound concentration 1 uM
# [6] = 48 h, 10 µM, compound concentration 10 uM
smiles,measurement,setting,value
Br.Oc1cc2c(cc1O)C(c1ccccc1)CNCC2 (stereo not drawn),Population Apoptotic (%),HEK-293T; [1],30% and 41%
same,Population Fragmented Nuclei (%),HEK-293T; [1],5% and 3%
same,Population Healthy Nuclei (%),HEK-293T; [1],85%
same,Population Hoechst High Intensity Objects (%),HEK-293T; [1],6% and 4%
same,Population Membrane Permeable-Phenotype (%),HEK-293T; [1],4% and 2%
same,Population Mitochondria Different-Phenotype (%),HEK-293T; [1],9% and 10%
same,Population Mitotic Cells (%),HEK-293T; [1],69% and 58%
same,Population Normal (%),HEK-293T; [1],93% and 95%
same,Population Pyknosed Nuclei (%),HEK-293T; [1],9% and 10%
same,Population Tubulin-Different-Phenotype (%),HEK-293T; [1],45% and 42%
same,Total Cell Count,HEK-293T; [1],950 and 793
same,Population Apoptotic (%),HEK-293T; [2],36% and 47%
same,Population Fragmented Nuclei (%),HEK-293T; [2],4% and 3%
same,Population Healthy Nuclei (%),HEK-293T; [2],86% and 88%
same,Population Hoechst High Intensity Objects (%),HEK-293T; [2],7% and 5%
same,Population Membrane Permeable-Phenotype (%),HEK-293T; [2],2% and 0%
same,Population Mitochondria Different-Phenotype (%),HEK-293T; [2],12% and 21%
same,Population Mitotic Cells (%),HEK-293T; [2],63% and 52%
same,Population Normal (%),HEK-293T; [2],92% and 94%
same,Population Pyknosed Nuclei (%),HEK-293T; [2],8%
same,Population Tubulin-Different-Phenotype (%),HEK-293T; [2],51% and 55%
same,Total Cell Count,HEK-293T; [2],631 and 499
same,Population Apoptotic (%),HEK-293T; [3],20% and 36%
same,Population Fragmented Nuclei (%),HEK-293T; [3],6% and 5%
same,Population Healthy Nuclei (%),HEK-293T; [3],89%
same,Population Hoechst High Intensity Objects (%),HEK-293T; [3],8% and 9%
same,Population Membrane Permeable-Phenotype (%),HEK-293T; [3],3% and 2%
same,Population Mitochondria Different-Phenotype (%),HEK-293T; [3],3%
same,Population Mitotic Cells (%),HEK-293T; [3],80% and 63%
same,Population Normal (%),HEK-293T; [3],91% and 90%
same,Population Pyknosed Nuclei (%),HEK-293T; [3],4% and 5%
same,Population Tubulin-Different-Phenotype (%),HEK-293T; [3],27% and 29%
same,Total Cell Count,HEK-293T; [3],1693 and 1195
same,Population Apoptotic (%),HEK-293T; [4],29% and 50%
same,Population Fragmented Nuclei (%),HEK-293T; [4],9% and 7%
same,Population Healthy Nuclei (%),HEK-293T; [4],86% and 88%
same,Population Hoechst High Intensity Objects (%),HEK-293T; [4],9% and 6%
same,Population Membrane Permeable-Phenotype (%),HEK-293T; [4],4% and 2%
same,Population Mitochondria Different-Phenotype (%),HEK-293T; [4],3% and 12%
same,Population Mitotic Cells (%),HEK-293T; [4],70% and 50%
same,Population Normal (%),HEK-293T; [4],90% and 93%
same,Population Pyknosed Nuclei (%),HEK-293T; [4],4%
same,Population Tubulin-Different-Phenotype (%),HEK-293T; [4],30% and 40%
same,Total Cell Count,HEK-293T; [4],1020 and 788
same,Population Apoptotic (%),HEK-293T; [5],4% and 10%
same,Population Fragmented Nuclei (%),HEK-293T; [5],20% and 11%
same,Population Healthy Nuclei (%),HEK-293T; [5],78% and 85%
same,Population Hoechst High Intensity Objects (%),HEK-293T; [5],11% and 9%
same,Population Membrane Permeable-Phenotype (%),HEK-293T; [5],6% and 5%
same,Population Mitochondria Different-Phenotype (%),HEK-293T; [5],0%
same,Population Mitotic Cells (%),HEK-293T; [5],95% and 89%
same,Population Normal (%),HEK-293T; [5],88% and 90%
same,Population Pyknosed Nuclei (%),HEK-293T; [5],1% and 2%
same,Population Tubulin-Different-Phenotype (%),HEK-293T; [5],17% and 16%
same,Total Cell Count,HEK-293T; [5],4091 and 2858
same,Population Fragmented Nuclei (%),HEK-293T; [6],23% and 14%
same,Population Healthy Nuclei (%),HEK-293T; [6],75% and 82%
same,Population Hoechst High Intensity Objects (%),HEK-293T; [6],9%
same,Population Membrane Permeable-Phenotype (%),HEK-293T; [6],8% and 5%
same,Population Mitochondria Different-Phenotype (%),HEK-293T; [6],0% and 1%
same,Population Mitotic Cells (%),HEK-293T; [6],96% and 84%
same,Population Normal (%),HEK-293T; [6],90%
same,Population Pyknosed Nuclei (%),HEK-293T; [6],1% and 3%
same,Population Tubulin-Different-Phenotype (%),HEK-293T; [6],15% and 21%
same,Total Cell Count,HEK-293T; [6],2576 and 1623
same,Population Apoptotic (%),Fibroblast; [1],86% and 44%
same,Population Fragmented Nuclei (%),Fibroblast; [1],18% and 16%
same,Population Healthy Nuclei (%),Fibroblast; [1],73%
same,Population Hoechst High Intensity Objects (%),Fibroblast; [1],0%
same,Population Membrane Permeable-Phenotype (%),Fibroblast; [1],5% and 4%
same,Population Mitochondria Different-Phenotype (%),Fibroblast; [1],0% and 1%
same,Population Normal (%),Fibroblast; [1],100% and 99%
same,Population Pyknosed Nuclei (%),Fibroblast; [1],8% and 10%
same,Population Tubulin-Different-Phenotype (%),Fibroblast; [1],7% and 6%
same,Total Cell Count,Fibroblast; [1],185 and 180
same,Population Apoptotic (%),Fibroblast; [2],76% and 66%
same,Population Fragmented Nuclei (%),Fibroblast; [2],13% and 12%
same,Population Healthy Nuclei (%),Fibroblast; [2],76% and 79%
same,Population Hoechst High Intensity Objects (%),Fibroblast; [2],0%
same,Population Membrane Permeable-Phenotype (%),Fibroblast; [2],2%
same,Population Mitochondria Different-Phenotype (%),Fibroblast; [2],0% and 4%
same,Population Mitotic Cells (%),Fibroblast; [2],23% and 33%
same,Population Normal (%),Fibroblast; [2],100%
same,Population Pyknosed Nuclei (%),Fibroblast; [2],9% and 8%
same,Population Tubulin-Different-Phenotype (%),Fibroblast; [2],15% and 11%
same,Total Cell Count,Fibroblast; [2],132 and 172
same,Population Apoptotic (%),Fibroblast; [3],31% and 66%
same,Population Fragmented Nuclei (%),Fibroblast; [3],18% and 16%
same,Population Healthy Nuclei (%),Fibroblast; [3],69% and 76%
same,Population Hoechst High Intensity Objects (%),Fibroblast; [3],0%
same,Population Membrane Permeable-Phenotype (%),Fibroblast; [3],6% and 4%
same,Population Mitochondria Different-Phenotype (%),Fibroblast; [3],0%
same,Population Mitotic Cells (%),Fibroblast; [3],68% and 33%
same,Population Normal (%),Fibroblast; [3],100%
same,Population Pyknosed Nuclei (%),Fibroblast; [3],11% and 6%
same,Population Tubulin-Different-Phenotype (%),Fibroblast; [3],6% and 2%
same,Total Cell Count,Fibroblast; [3],187 and 183
same,Population Apoptotic (%),Fibroblast; [4],80% and 50%
same,Population Fragmented Nuclei (%),Fibroblast; [4],12% and 13%
same,Population Healthy Nuclei (%),Fibroblast; [4],84% and 79%
same,Population Hoechst High Intensity Objects (%),Fibroblast; [4],0%
same,Population Membrane Permeable-Phenotype (%),Fibroblast; [4],1%
same,Population Mitochondria Different-Phenotype (%),Fibroblast; [4],0% and 1%
same,Population Mitotic Cells (%),Fibroblast; [4],20% and 50%
same,Population Normal (%),Fibroblast; [4],100%
same,Population Pyknosed Nuclei (%),Fibroblast; [4],3% and 7%
same,Population Tubulin-Different-Phenotype (%),Fibroblast; [4],9% and 13%
same,Total Cell Count,Fibroblast; [4],140 and 169
same,Population Apoptotic (%),Fibroblast; [5],90% and 54%
same,Population Fragmented Nuclei (%),Fibroblast; [5],18% and 14%
same,Population Healthy Nuclei (%),Fibroblast; [5],75% and 79%
same,Population Hoechst High Intensity Objects (%),Fibroblast; [5],0%
same,Population Membrane Permeable-Phenotype (%),Fibroblast; [5],2%
same,Population Mitochondria Different-Phenotype (%),Fibroblast; [5],0%
same,Population Normal (%),Fibroblast; [5],100%
same,Population Pyknosed Nuclei (%),Fibroblast; [5],5%
same,Population Tubulin-Different-Phenotype (%),Fibroblast; [5],4% and 3%
same,Total Cell Count,Fibroblast; [5],175 and 194
same,Population Apoptotic (%),Fibroblast; [6],25% and 42%
same,Population Fragmented Nuclei (%),Fibroblast; [6],19% and 17%
same,Population Healthy Nuclei (%),Fibroblast; [6],77% and 78%
same,Population Hoechst High Intensity Objects (%),Fibroblast; [6],0%
same,Population Membrane Permeable-Phenotype (%),Fibroblast; [6],0% and 1%
same,Population Mitochondria Different-Phenotype (%),Fibroblast; [6],0%
same,Population Mitotic Cells (%),Fibroblast; [6],75% and 57%
same,Population Normal (%),Fibroblast; [6],100%
same,Population Pyknosed Nuclei (%),Fibroblast; [6],2% and 3%
same,Population Tubulin-Different-Phenotype (%),Fibroblast; [6],10% and 9%
same,Total Cell Count,Fibroblast; [6],163 and 182
same,Population Fragmented Nuclei (%),U2OS; [1],14% and 5%
same,Population Healthy Nuclei (%),U2OS; [1],80% and 82%
same,Population Hoechst High Intensity Objects (%),U2OS; [1],0%
same,Population Membrane Permeable-Phenotype (%),U2OS; [1],2% and 1%
same,Population Mitochondria Different-Phenotype (%),U2OS; [1],0%
same,Population Mitotic Cells (%),U2OS; [1],100% and 50%
same,Population Normal (%),U2OS; [1],100%
same,Population Pyknosed Nuclei (%),U2OS; [1],6% and 11%
same,Population Tubulin-Different-Phenotype (%),U2OS; [1],67% and 89%
same,Population Apoptotic (%),U2OS; [2],57% and 30%
same,Population Healthy Nuclei (%),U2OS; [2],33% and 85%
same,Population Hoechst High Intensity Objects (%),U2OS; [2],0%
same,Population Membrane Permeable-Phenotype (%),U2OS; [2],0% and 1%
same,Population Mitochondria Different-Phenotype (%),U2OS; [2],0% and 1%
same,Population Mitotic Cells (%),U2OS; [2],42% and 69%
same,Population Normal (%),U2OS; [2],100%
same,Population Tubulin-Different-Phenotype (%),U2OS; [2],50% and 75%
same,Population Apoptotic (%),U2OS; [3],50% and 61%
same,Population Fragmented Nuclei (%),U2OS; [3],8% and 5%
same,Population Healthy Nuclei (%),U2OS; [3],83% and 82%
same,Population Hoechst High Intensity Objects (%),U2OS; [3],2% and 0%
same,Population Membrane Permeable-Phenotype (%),U2OS; [3],2% and 0%
same,Population Mitochondria Different-Phenotype (%),U2OS; [3],2% and 0%
same,Population Mitotic Cells (%),U2OS; [3],50% and 38%
same,Population Normal (%),U2OS; [3],97% and 100%
same,Population Pyknosed Nuclei (%),U2OS; [3],8% and 11%
same,Population Tubulin-Different-Phenotype (%),U2OS; [3],67% and 91%
same,Population Apoptotic (%),U2OS; [4],50% and 44%
same,Population Healthy Nuclei (%),U2OS; [4],58% and 88%
same,Population Hoechst High Intensity Objects (%),U2OS; [4],0%
same,Population Membrane Permeable-Phenotype (%),U2OS; [4],10% and 0%
same,Population Mitochondria Different-Phenotype (%),U2OS; [4],10% and 0%
same,Population Mitotic Cells (%),U2OS; [4],50% and 55%
same,Population Normal (%),U2OS; [4],100%
same,Population Pyknosed Nuclei (%),U2OS; [4],23% and 8%
same,Population Tubulin-Different-Phenotype (%),U2OS; [4],80% and 83%
same,Population Apoptotic (%),U2OS; [5],37% and 53%
same,Population Fragmented Nuclei (%),U2OS; [5],13% and 3%
same,Population Healthy Nuclei (%),U2OS; [5],78% and 89%
same,Population Hoechst High Intensity Objects (%),U2OS; [5],0%
same,Population Membrane Permeable-Phenotype (%),U2OS; [5],5% and 0%
same,Population Mitochondria Different-Phenotype (%),U2OS; [5],2% and 0%
same,Population Mitotic Cells (%),U2OS; [5],62% and 46%
same,Population Normal (%),U2OS; [5],100% and 99%
same,Population Pyknosed Nuclei (%),U2OS; [5],8% and 7%
same,Population Tubulin-Different-Phenotype (%),U2OS; [5],64% and 99%
same,Population Apoptotic (%),U2OS; [6],44% and 64%
same,Population Healthy Nuclei (%),U2OS; [6],54% and 90%
same,Population Hoechst High Intensity Objects (%),U2OS; [6],0%
same,Population Membrane Permeable-Phenotype (%),U2OS; [6],10% and 0%
same,Population Mitochondria Different-Phenotype (%),U2OS; [6],10% and 0%
same,Population Mitotic Cells (%),U2OS; [6],55% and 35%
same,Population Normal (%),U2OS; [6],100%
same,Population Tubulin-Different-Phenotype (%),U2OS; [6],84% and 93%
